ChEMBL document CHEMBL1148953, “Activity-guided fractionation of the leaves of Ormosia sumatrana using a proteasome inhibition assay” (J Nat Prod, 2004)
Activity calls are given as the source filed them. The rule behind the calls is not given here.

What was measured:
HL-60 [1] = assay: Inhibition of human HL60 cells-derived chymotrypsin-like proteasome activity at 28 uM; type: subcellular
HL-60 [2] = assay: (§1) Inhibition of human HL60 cells-derived chymotrypsin-like proteasome activity; type: subcellular
Outline: (§2)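 Proteasome-enriched fraction from HL-60 cells, prepared by 100 000g spin, then 5% and 12% PEG (w/v) fractionation and 2-fold dilution in 10 mM Tris-EDTA pH 7.5. Fraction at final 50 µg/mL in 155 mM Tris, 10 mM EDTA, pH 7.4. Preincubated with inhibitor 30 min at room temperature, then 10 µM Suc-LLVY-AMC for 1 h. Free AMC read at ex 360/em 460 nm. IC50 reported.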

KB = assay: In vivo cytotoxicity against human KB cells by hollow fiber assay; type: functional
Col2 = assay: In vivo cytotoxicity against human Col2 cells by hollow fiber assay; type: functional
[3] = In vivo cytotoxicity against human RPE1 cells expressing human telomerase reverse transcriptase by hollow fiber assay; type: functional, TERT-RPE1
[4] = as §1; type: subcellular; settings: hl-60; outline: as §2

SMILES	inhibition (HL-60 [1]) [%]	Activity (HL-60 [2])	ED50 (KB) [µg/mL]	ED50 (Col2) [µg/mL]	ED50 [3] [µg/mL]	IC50 [4] [µM]
O=C(/C=C/c1ccccc1)O[C@@H]1Cc2c(O)cc3c(c2O[C@@H]1c1ccc(O)c(O)c1)[C@H]1c2c(O)cc(O)cc2O[C@@](c2ccc(O)c(O)c2)(O3)[C@@H]1O	< 10					
CCCCCCCC/C=C\CCCC[C@@H](OC(C)=O)[C@@H](OC(C)=O)[C@H](COC(C)=O)NC(C)=O		inactive	>5	>5	>5	
CCCCCCCC/C=C\CCCC[C@@H](O)[C@@H](O)C(CO[C@@H]1O[C@H](CO)[C@@H](O)[C@H](O)[C@H]1O)NC(=O)[C@@H](O)CCCCCCCCCCCCCCCCCCCCCC (stereo not given in full) [SUMATRANOSIDE]						30
CCCCCCCCCCCCCCCCCCCCCC[C@@H](OC(C)=O)C(=O)OC		inactive	>5	>5	>5	
